Calls of active or inactive are those of the source. No cut-off for these calls is given here.
Experiments:
Staphylococcus aureus [1] = assay: Antibacterial activity against Staphylococcus aureus ATCC 29213 after 16 to 20 hrs by broth microdilution method; type: functional
Outline: (§1)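 Broth microdilution per CLSI. Bacteria grown 4-6 h (about 10⁸ CFU/mL), then diluted to about 10⁶ CFU/mL. Medium: Mueller-Hinton broth, except Luria-Bertani broth for E. coli. Compounds in sterile water, twofold series 256-0.5 µg/mL, mixed 1:1 with inoculum, 37 °C for 16-20 h. MIC is the lowest concentration without visible growth. Duplicate wells; experiment repeated at least twice.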

Enterococcus faecalis = assay: Antibacterial activity against Enterococcus faecalis ATCC 29212 after 16 to 20 hrs by broth microdilution method; type: functional; outline: as §1
Escherichia coli [2] = assay: Antibacterial activity against Escherichia coli ATCC 25922 after 16 to 20 hrs by broth microdilution method; type: functional; outline: as §1
Salmonella enterica = assay: Antibacterial activity against Salmonella enterica ATCC 13076 after 16 to 20 hrs by broth microdilution method; type: functional; outline: as §1
[3] = Hemolytic activity in sheep RBC after 1 hr; type: ADME, cell-based, Ovis aries, Erythrocyte; settings: sheep red blood cells (erythrocytes)
Outline: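 Sheep red blood cells (150 µL suspension) mixed with 50 µL of compound dilutions (5120-10 µg/mL), 1 h at 37 °C, then centrifuged. Supernatant read at 540 nm. Percent hemolysis calculated relative to RBC-only control (0%) and 0.1% Triton X-100 (100%).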

Staphylococcus aureus [4] = assay: Antibacterial activity against methicillin-resistant Staphylococcus aureus clinical isolate 1105183 cono7 after 16 to 20 hrs by broth microdilution method; type: functional
Outline: (§2)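 CLSI broth microdilution in Mueller-Hinton broth. A 4-6 h culture was diluted to about 10⁶ CFU/mL and mixed 1:1 with compound dilutions prepared at 256 to 0.5 µg/mL from aqueous stocks. Plates were incubated at 37 °C for 16-20 h and read visually for MIC. Each concentration was run in duplicate, and the experiment was repeated at least twice. Vancomycin and meropenem were comparators.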

Staphylococcus aureus [5] = assay: Antibacterial activity against methicillin-resistant Staphylococcus aureus clinical isolate 20130911034sau after 16 to 20 hrs by broth microdilution method; type: functional; outline: as §2
Staphylococcus aureus [6] = assay: Antibacterial activity against methicillin-resistant Staphylococcus aureus clinical isolate 0831010 after 16 to 20 hrs by broth microdilution method; type: functional; outline: as §2
Staphylococcus aureus [7] = assay: Antibacterial activity against methicillin-resistant Staphylococcus aureus clinical isolate 1104060 after 16 to 20 hrs by broth microdilution method; type: functional; outline: as §2
Staphylococcus aureus [8] = assay: Antibacterial activity against methicillin-resistant Staphylococcus aureus clinical isolate 20131012632sau after 16 to 20 hrs by broth microdilution method; type: functional; outline: as §2
Staphylococcus aureus [9] = assay: Antibacterial activity against methicillin-resistant Staphylococcus aureus clinical isolate 1207007 after 16 to 20 hrs by broth microdilution method; type: functional; outline: as §2
Staphylococcus aureus [10] = assay: Antibacterial activity against methicillin-resistant Staphylococcus aureus clinical isolate 1-may after 16 to 20 hrs by broth microdilution method; type: functional; outline: as §2
Staphylococcus aureus [11] = assay: Antibacterial activity against methicillin-resistant Staphylococcus aureus clinical isolate 0906202 after 16 to 20 hrs by broth microdilution method; type: functional; outline: as §2
Staphylococcus aureus [12] = assay: Antibacterial activity against methicillin-resistant Staphylococcus aureus clinical isolate 1208143 after 16 to 20 hrs by broth microdilution method; type: functional; outline: as §2
Klebsiella pneumoniae [13] = assay: Antibacterial activity against drug-resistant carbapenemase producing Klebsiella pneumoniae clinical isolate KP-14-8 after 16 to 20 hrs by broth microdilution method; type: functional; outline: as §2
Klebsiella pneumoniae [14] = assay: Antibacterial activity against drug-resistant carbapenemase producing Klebsiella pneumoniae clinical isolate KP-13-45 after 16 to 20 hrs by broth microdilution method; type: functional; outline: as §2
Klebsiella pneumoniae [15] = assay: Antibacterial activity against drug-resistant carbapenemase producing Klebsiella pneumoniae clinical isolate KP-14-3 after 16 to 20 hrs by broth microdilution method; type: functional; outline: as §2
Klebsiella pneumoniae [16] = assay: Antibacterial activity against drug-resistant carbapenemase producing Klebsiella pneumoniae clinical isolate KP-14-1 after 16 to 20 hrs by broth microdilution method; type: functional; outline: as §2
Klebsiella pneumoniae [17] = assay: Antibacterial activity against drug-resistant carbapenemase producing Klebsiella pneumoniae clinical isolate KP-14-4 after 16 to 20 hrs by broth microdilution method; type: functional; outline: as §2
Klebsiella pneumoniae [18] = assay: Antibacterial activity against drug-resistant carbapenemase producing Klebsiella pneumoniae clinical isolate KP-13-54 after 16 to 20 hrs by broth microdilution method; type: functional; outline: as §2
Klebsiella pneumoniae [19] = assay: Antibacterial activity against drug-resistant carbapenemase producing Klebsiella pneumoniae clinical isolate KP-14-2 after 16 to 20 hrs by broth microdilution method; type: functional; outline: as §2
Klebsiella pneumoniae [20] = assay: Antibacterial activity against drug-resistant carbapenemase producing Klebsiella pneumoniae clinical isolate EC-13-23 after 16 to 20 hrs by broth microdilution method; type: functional; outline: as §2
Klebsiella pneumoniae [21] = assay: Antibacterial activity against drug-resistant carbapenemase producing Klebsiella pneumoniae clinical isolate KP-14-5 after 16 to 20 hrs by broth microdilution method; type: functional; outline: as §2
Klebsiella pneumoniae [22] = assay: Antibacterial activity against drug-resistant carbapenemase producing Klebsiella pneumoniae clinical isolate KP-13-55 after 16 to 20 hrs by broth microdilution method; type: functional; outline: as §2
Klebsiella pneumoniae [23] = assay: Antibacterial activity against drug-resistant carbapenemase producing Klebsiella pneumoniae clinical isolate KP-14-45 after 16 to 20 hrs by broth microdilution method; type: functional; outline: as §2
Klebsiella pneumoniae [24] = assay: Antibacterial activity against drug-resistant carbapenemase producing Klebsiella pneumoniae clinical isolate KP-14-18 after 16 to 20 hrs by broth microdilution method; type: functional; outline: as §2
Escherichia coli [25] = assay: Antibacterial activity against drug-resistant NDM1 producing Escherichia coli clinical isolate EC-13-49 after 16 to 20 hrs by broth microdilution method; type: functional; outline: as §2
Escherichia coli [26] = assay: Antibacterial activity against drug-resistant NDM1 producing Escherichia coli clinical isolate Ecl-14-58 after 16 to 20 hrs by broth microdilution method; type: functional; outline: as §2
Escherichia coli [27] = assay: Antibacterial activity against drug-resistant NDM1 producing Escherichia coli clinical isolate KP-13-58 after 16 to 20 hrs by broth microdilution method; type: functional; outline: as §2
Escherichia coli [28] = assay: Antibacterial activity against drug-resistant NDM1 producing Escherichia coli clinical isolate Ecl-13-62 after 16 to 20 hrs by broth microdilution method; type: functional; outline: as §2
Escherichia coli [29] = assay: Antibacterial activity against drug-resistant NDM1 producing Escherichia coli clinical isolate EC-14-54 after 16 to 20 hrs by broth microdilution method; type: functional; outline: as §2
Escherichia coli [30] = assay: Antibacterial activity against drug-resistant NDM1 producing Escherichia coli clinical isolate Ecl-14-59 after 16 to 20 hrs by broth microdilution method; type: functional; outline: as §2
Escherichia coli [31] = assay: Antibacterial activity against drug-resistant NDM1 producing Escherichia coli clinical isolate EA-14-61 after 16 to 20 hrs by broth microdilution method; type: functional; outline: as §2
Escherichia coli [32] = assay: Antibacterial activity against drug-resistant NDM1 producing Escherichia coli clinical isolate Ecl-14-56 after 16 to 20 hrs by broth microdilution method; type: functional; outline: as §2
Escherichia coli [33] = assay: Antibacterial activity against drug-resistant NDM1 producing Escherichia coli clinical isolate 1460 after 16 to 20 hrs by broth microdilution method; type: functional; outline: as §2
Escherichia coli [34] = assay: Antibacterial activity against drug-resistant NDM1 producing Escherichia coli clinical isolate SM-15-84 after 16 to 20 hrs by broth microdilution method; type: functional; outline: as §2
Escherichia coli [35] = assay: Antibacterial activity against drug-resistant NDM1 producing Escherichia coli clinical isolate CF-15-61 after 16 to 20 hrs by broth microdilution method; type: functional; outline: as §2
Escherichia coli [36] = assay: Antibacterial activity against drug-resistant NDM1 producing Escherichia coli clinical isolate CF-13-61 after 16 to 20 hrs by broth microdilution method; type: functional; outline: as §2
Staphylococcus aureus [37] = assay: Induction of cytoplasmic membrane depolarization in Staphylococcus aureus ATCC 29213 at 10 to 20 ug/ml measured every 2 mins for 12 mins by DiSC35 dye-based fluorescence assay; type: functional, organism-based
Outline: (§3)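 Mid-log cells (~10⁸ CFU/mL) were suspended in PBS (S. aureus) or HEPES/glucose/KCl with EDTA (E. coli). They were preloaded with DiSC3(5) for 30 min (S. aureus) or 40 min (E. coli), and baseline fluorescence was read for 8 min. Compound was added to 20 µg/mL final, and fluorescence (ex 622/em 670 nm) was read every 2 min for 12 min. Water served as control.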

Escherichia coli [38] = assay: Induction of cytoplasmic membrane depolarization in Escherichia coli ATCC 25922 at 10 to 20 ug/ml measured every 2 mins for 12 mins by DiSC35 dye-based fluorescence assay; type: functional, organism-based; outline: as §3
Staphylococcus aureus [39] = assay: Induction of inner membrane permeabilization in Staphylococcus aureus ATCC 29213 at 10 to 20 ug/ml measured every 2 mins for 12 mins by propidium iodide staining-based fluorescence assay; type: functional, organism-based
Outline: (§4)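 Mid-log cells (~10⁸ CFU/mL) were suspended in PBS (S. aureus) or HEPES/glucose/KCl (E. coli). They were preincubated with propidium iodide for 30 min (S. aureus) or 40 min (E. coli), and baseline fluorescence was read for 8 min. Compound was added to 20 µg/mL final, and fluorescence (ex 535/em 617 nm) was read every 2 min for 12 min.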

Escherichia coli [40] = assay: Induction of inner membrane permeabilization in Escherichia coli ATCC 25922 at 10 to 20 ug/ml measured every 2 mins for 12 mins by propidium iodide staining-based fluorescence assay; type: functional, organism-based; outline: as §4

CCCCCCCC[N+](C)(C)CC(=O)Nc1ccc(C(=O)/C=C/c2ccccc2C(F)(F)F)cc1.[Cl-]
MIC (Staphylococcus aureus [1]): 2 µg/mL
MIC (Enterococcus faecalis): 4 µg/mL
MIC (Escherichia coli [2]): 8 µg/mL
MIC (Salmonella enterica): 16 µg/mL
HC50 at 1 h [3]: 136 µg/mL
MIC (Staphylococcus aureus [4]): 1 µg/mL
MIC (Staphylococcus aureus [5]): 0.5 µg/mL
MIC (Staphylococcus aureus [6]): 0.5 µg/mL
MIC (Staphylococcus aureus [7]): 16 µg/mL
MIC (Staphylococcus aureus [8]): 4 µg/mL
MIC (Staphylococcus aureus [9]): 2 µg/mL
MIC (Staphylococcus aureus [10]): 0.5 µg/mL
MIC (Staphylococcus aureus [11]): 1 µg/mL
MIC (Staphylococcus aureus [12]): 1 µg/mL
MIC (Klebsiella pneumoniae [13]): 8 µg/mL
MIC (Klebsiella pneumoniae [14]): 8 µg/mL
MIC (Klebsiella pneumoniae [15]): 8 µg/mL
MIC (Klebsiella pneumoniae [16]): > 128 µg/mL
MIC (Klebsiella pneumoniae [17]): 8 µg/mL
MIC (Klebsiella pneumoniae [18]): 4 µg/mL
MIC (Klebsiella pneumoniae [19]): > 128 µg/mL
MIC (Klebsiella pneumoniae [20]): 4 µg/mL
MIC (Klebsiella pneumoniae [21]): 8 µg/mL
MIC (Klebsiella pneumoniae [22]): 16 µg/mL
MIC (Klebsiella pneumoniae [23]): 8 µg/mL
MIC (Klebsiella pneumoniae [24]): 16 µg/mL
MIC (Escherichia coli [25]): 8 µg/mL
MIC (Escherichia coli [26]): 8 µg/mL
MIC (Escherichia coli [27]): 1 µg/mL
MIC (Escherichia coli [28]): 8 µg/mL
MIC (Escherichia coli [29]): 16 µg/mL
MIC (Escherichia coli [30]): 8 µg/mL
MIC (Escherichia coli [31]): 8 µg/mL
MIC (Escherichia coli [32]): 4 µg/mL
MIC (Escherichia coli [33]): 8 µg/mL
MIC (Escherichia coli [34]): 128 µg/mL
MIC (Escherichia coli [35]): 4 µg/mL
MIC (Escherichia coli [36]): 4 µg/mL
Activity (Staphylococcus aureus [37]): Active
Activity (Escherichia coli [38]): Active
Activity (Staphylococcus aureus [39]): Active
Activity (Escherichia coli [40]): Active

CCCCCCCC[N+](C)(C)CC(=O)Nc1ccc(C(=O)/C=C/c2ccc(OC)cc2)cc1.[Cl-]
MIC (Staphylococcus aureus [1]): 1 µg/mL
MIC (Enterococcus faecalis): 2 µg/mL
MIC (Escherichia coli [2]): 4 µg/mL
MIC (Salmonella enterica): 4 µg/mL
HC50 at 1 h [3]: 124 µg/mL
MIC (Staphylococcus aureus [4]): 1 µg/mL
MIC (Staphylococcus aureus [5]): 1 µg/mL
MIC (Staphylococcus aureus [6]): 0.5 µg/mL
MIC (Staphylococcus aureus [7]): 8 µg/mL
MIC (Staphylococcus aureus [8]): 4 µg/mL
MIC (Staphylococcus aureus [9]): 0.5 µg/mL
MIC (Staphylococcus aureus [10]): 1 µg/mL
MIC (Staphylococcus aureus [11]): 1 µg/mL
MIC (Staphylococcus aureus [12]): 1 µg/mL
MIC (Klebsiella pneumoniae [13]): 8 µg/mL
MIC (Klebsiella pneumoniae [14]): 8 µg/mL
MIC (Klebsiella pneumoniae [15]): 8 µg/mL
MIC (Klebsiella pneumoniae [16]): 8 µg/mL
MIC (Klebsiella pneumoniae [17]): 4 µg/mL
MIC (Klebsiella pneumoniae [18]): 8 µg/mL
MIC (Klebsiella pneumoniae [19]): 2 µg/mL
MIC (Klebsiella pneumoniae [20]): 8 µg/mL
MIC (Klebsiella pneumoniae [21]): 8 µg/mL
MIC (Klebsiella pneumoniae [22]): 16 µg/mL
MIC (Klebsiella pneumoniae [23]): 16 µg/mL
MIC (Klebsiella pneumoniae [24]): 16 µg/mL
MIC (Escherichia coli [25]): 4 µg/mL
MIC (Escherichia coli [26]): 8 µg/mL
MIC (Escherichia coli [27]): 1 µg/mL
MIC (Escherichia coli [28]): 8 µg/mL
MIC (Escherichia coli [29]): 4 µg/mL
MIC (Escherichia coli [30]): 8 µg/mL
MIC (Escherichia coli [31]): 8 µg/mL
MIC (Escherichia coli [32]): 8 µg/mL
MIC (Escherichia coli [33]): 8 µg/mL
MIC (Escherichia coli [34]): 16 µg/mL
MIC (Escherichia coli [35]): 8 µg/mL
MIC (Escherichia coli [36]): 32 µg/mL
Activity (Staphylococcus aureus [37]): Active
Activity (Escherichia coli [38]): Active
Activity (Staphylococcus aureus [39]): Active
Activity (Escherichia coli [40]): Active

Reference: ChEMBL document CHEMBL4138242, “Synthesis and antibacterial evaluation of novel cationic chalcone derivatives possessing broad spectrum antibacterial activity” (Eur J Med Chem, 2018)
